The record followed here is ChEMBL document CHEMBL2169809, “Identification of high-affinity P2Y₁₂ antagonists based on a phenylpyrazole glutamic acid piperazine backbone” (J Med Chem, 2012).

pIC50, pKi: −log10 of the molar value. Where only a bound is given, the exact number is not on record here.

A word on the pKi: it is −log10 of the Ki, conventionally taken in molar units. In general, pIC50 refers to the negative decadic logarithm of the IC50, by convention in mol/L.

For one assay, the target named is P2Y purinoceptor 12 (Homo sapiens, UniProt Q9H244). Put plainly: Displacement of [33P]2-MeS-ADP from human recombinant P2Y12 receptor expressed in CHO cell membranes by scintillation counting method.
The next assay relates to Platelet. Description: Inhibition of ADP-stimulated platelet aggregation in human platelet rich plasma by 96-well format based turbidimetric method. The class given is functional. A digest of the protocol: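 Citrated (ACD-A) donor blood was spun at 150g for 15 min at room temperature to give PRP. PRP was adjusted with PPP to 3 × 10^8 platelets/mL. Compound, diluted in NaCl, was preincubated with hPRP for 5 min before ADP was added.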

Chain of P2Y purinoceptor 12 (Q9H244 whole entry): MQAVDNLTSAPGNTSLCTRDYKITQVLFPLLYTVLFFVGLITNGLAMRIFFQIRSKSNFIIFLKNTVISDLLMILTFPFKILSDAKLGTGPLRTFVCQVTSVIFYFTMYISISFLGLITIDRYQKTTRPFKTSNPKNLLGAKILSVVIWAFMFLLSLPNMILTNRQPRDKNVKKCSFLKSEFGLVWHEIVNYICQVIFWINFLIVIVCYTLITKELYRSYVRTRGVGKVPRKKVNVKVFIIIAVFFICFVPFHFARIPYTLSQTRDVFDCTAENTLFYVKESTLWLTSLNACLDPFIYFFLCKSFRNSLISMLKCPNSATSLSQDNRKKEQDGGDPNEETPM

Turning to `CCOC(=O)N1CCN(C(=O)[C@H](CCNS(C)(=O)=O)NC(=O)c2cc(OCC(=O)N3CCC[C@H]3C(=O)NC3CCC3)n(-c3ccccc3)n2)CC1`, the pKi on P2Y purinoceptor 12 was 7.64.
On to `CCOC(=O)N1CCN(C(=O)[C@H](CCN)NC(=O)c2cc(OCC(=O)N3CCC[C@H]3C(=O)NC3CCC3)n(-c3ccccc3)n2)CC1`, for which the pKi on P2Y purinoceptor 12 was 6.74. This molecule also showed a pIC50 with Platelet of 5.42.
In the same order, the values of `CCOC(=O)N1CCN(C(=O)[C@H](CCNC(C)=O)NC(=O)c2cc(OCC(=O)N3CCC[C@H]3C(=O)NC3CCC3)n(-c3ccccc3)n2)CC1` are 7.38 and 6.17.
Consider `CCOC(=O)N1CCN(C(=O)[C@H](CCCCO)NC(=O)c2cc(OCC(=O)N3CCC[C@H]3C(=O)NC3CCC3)n(-c3ccccc3)n2)CC1`, for which the pKi on P2Y purinoceptor 12 was 6.69. Further, the pIC50 with Platelet was 5.62.
In the same order, the values of `CCC[C@H](NC(=O)c1cc(OCC(=O)N2CCC[C@H]2C(=O)NC2CCC2)n(-c2ccccc2)n1)C(=O)N1CCN(C(=O)OCC)CC1` are 6.76 and 5.44.
In the same order, the values of `CCOC(=O)N1CCN(C(=O)[C@H](CC(C)C)NC(=O)c2cc(OCC(=O)N3CCC[C@H]3C(=O)NC3CCC3)n(-c3ccccc3)n2)CC1` are 6.68 and less than 5.30.
In the same order, the values of `CCOC(=O)N1CCN(C(=O)[C@@H](NC(=O)c2cc(OCC(=O)N3CCC[C@H]3C(=O)NC3CCC3)n(-c3ccccc3)n2)C(C)C)CC1` are 6.74 and 5.72.
Take `CCOC(=O)N1CCN(C(=O)[C@H](C)NC(=O)c2cc(OCC(=O)N3CCC[C@H]3C(=O)NC3CCC3)n(-c3ccccc3)n2)CC1`: the pKi at P2Y purinoceptor 12 was 6.95. This molecule also had a pIC50 with Platelet of 5.66.
On the same counts, the results for `O=C(O)CC[C@H](NC(=O)c1cc(OCC(=O)N2CCC[C@H]2C(=O)NC2CCC2)n(-c2ccccc2)n1)C(=O)N1CCN(C(=O)OCc2ccccc2)CC1` are 8.24 and 6.91.
In the same order, the values of `O=C(O)CC[C@H](NC(=O)c1cc(OCC(=O)N2CCC[C@H]2C(=O)NC2CCC2)n(-c2ccccc2)n1)C(=O)N1CCN(C(=O)Oc2ccccc2)CC1` are 7.15 and 5.97.
In the same order, the values of `O=C(O)CC[C@H](NC(=O)c1cc(OCC(=O)N2CCC[C@H]2C(=O)NC2CCC2)n(-c2ccccc2)n1)C(=O)N1CCN(C(=O)OC2CCC2)CC1` are 8.30 and 7.85.
For the molecule `CCOC(=O)N1CCN(C(=O)[C@H](CCC(=O)O)NC(=O)c2cc(OCC(=O)N3CCC[C@H]3C(=O)NC3CCC3)n(-c3ccccc3)n2)[C@H](C)C1`, the pKi on P2Y purinoceptor 12 was 8.11. The molecule also had a pIC50 in the assay on Platelet of 7.14.
In the same order, the values of `CCOC(=O)N1CCN(C(=O)[C@H](CCC(=O)O)NC(=O)c2cc(OCC(=O)N3CCC[C@H]3C(=O)NC3CCC3)n(-c3ccccc3)n2)[C@@H](C)C1` are 7.27 and 6.37.
In the same order, the values of `CCOC(=O)N1CCN(C(=O)[C@H](CCC(=O)O)NC(=O)c2cc(OCC(=O)N3CCC[C@H]3C(=O)NC3CCC3)n(-c3ccccc3)n2)C[C@@H]1C` are 7.10 and 5.82.
In the same order, the values of `CCOC(=O)N1CCN(C(=O)[C@H](CCC(=O)O)NC(=O)c2cc(OCC(=O)N3CCC[C@H]3C(=O)NC3CCC3)n(-c3ccccc3)n2)C[C@H]1C` are 7.29 and 6.47.
Turning to `CCOC(=O)N1CCN(C(=O)[C@H](CNS(C)(=O)=O)NC(=O)c2cc(OCC(=O)N3CCC[C@H]3C(=O)NC3CCC3)n(-c3ccccc3)n2)CC1`, the pKi on P2Y purinoceptor 12 is 7.32. Also, the pIC50 with Platelet is 5.92.
Regarding `CCOC(=O)N1CCN(C(=O)[C@H](CCC(=O)O)NC(=O)c2cc(OCC(=O)N3CCC[C@H]3c3ccccc3)n(-c3ccccc3)n2)CC1`, the negative logarithm of the Ki (pKi) on P2Y purinoceptor 12 is 7.48.
On the same count and under the same terms, as for `CCOC(=O)N1CCN(C(=O)[C@H](CCC(=O)O)NC(=O)c2cc(OCC(=O)N3CCC[C@H]3C(=O)NC(C)C)n(-c3ccccc3)n2)CC1`, the figure is 7.25.
The same measure, in the same setting: as for `CCOC(=O)N1CCN(C(=O)[C@H](CCC(=O)O)NC(=O)c2cc(OCC(=O)N3CCC[C@@H]3C(=O)NC3CC3)n(-c3ccccc3)n2)CC1`, the figure is 6.02.
